Assay results: ChEMBL document CHEMBL4715907, “Cytoprotective activities of kinetin purine isosteres” (Bioorg Med Chem, 2021)
The source made the active and inactive calls. The rule behind the calls is not given here.

Assays:
[1] = Stability in human plasma assessed as parent compound remaining at 2 uM measured up to 120 mins by RF-MS analysis; format: ADME, cell-free; settings: read-out: Stabilty
[2] = Protein binding in human plasma at 10 uM after 4 hrs by RF-MS analysis; format: ADME, cell-free; settings: read-out: PPB (converted)
[3] = Apparent permeability of compound in human Caco2 cells; format: ADME, cell-based; settings: Caco-2
[4] = test system: GM04663; assay: Cytoprotective activity in human GM04663 cells assessed as aberrant splicing of ELP1 mRNA expression at 50 uM incubated for 24 hrs by RT-PCR anlaysis; format: functional, cell-based
In short: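 GM04663 patient fibroblasts, about 500,000 per 10 cm dish in DMEM with 10% FBS, were grown overnight and then treated 24 h at 50 µM, with DMSO vehicle. Total RNA was extracted with Trizol and reverse-transcribed. ELP1 nt 2194–2593 (NM_003640.5) was amplified over 34 cycles with 63.8 °C annealing. Wild-type and aberrant transcripts were quantified by peak area against DNA standards of known size and concentration.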

[5] = Apparent permeability of compound in MDCK-MDR1 cells; format: ADME, cell-based, Canis lupus familiaris; settings: dog
In short: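 MDCK-MDR1 cells formed monolayers on 1 µm pore Transwell filters, used only if intact by Lucifer Yellow rejection. Cells were washed with HBSS and pre-equilibrated at pH 7.4 for 1 h, then exposed to 10 µM compound in HBSS pH 7.4 for 1 h, apical-to-basal and basal-to-apical. Donor and acceptor were quantified by RapidFire MS/MS (MRM). Papp = (dQ/dt)/(C0 × A), duplicates.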

[6] = Stability in human liver microsomes assessed as parent compound remaining at 2 uM measured up to 60 mins by RF-MS analysis; format: ADME, Microsome; settings: read-out: Stabilty
[7] = test system: SH-SY5Y; assay: Cytoprotective activity against glutamate-induced ATRA-differentiated human SH-SY5Y cells assessed as reduction in cell death at 10 uM after 24 hrs by propidium iodide staining based assay relative to control; format: functional; design: scale not given: the % may be the effect or the level left
In short: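 SH-SY5Y cells (20,000/well) differentiated 48 h with 10 µM ATRA in DMEM/F12 with 1% FBS. Medium replaced by fresh DMEM/F12 with 1% FBS containing test compound at 0.1, 1 or 10 µM; DMSO vehicle as negative control. Cells exposed immediately to 160 mM glutamate for 24 h. Dead cells stained with propidium iodide (1 µg/mL final, 15 min, rt); fluorescence read at ex 535/em 617 nm.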

[8] = test system: SH-SY5Y; assay: Cytoprotective activity against glutamate-induced human ATRA-differentiated SH-SY5Y cells assessed as reduction in oxidative stress […] by dihydroethidium staining based assay; format: functional, cell-based; settings: dose 0.1-10 µM
[9] = Drug degradation in human liver microsomes at 2 uM measured up to 60 mins by RF-MS analysis; format: ADME, Tissue, Microsome; settings: read-out: Drug degradation
[10] = target: T1, Frataxin, mitochondrial (Homo sapiens) (UniProt Q16595); assay: Activation of His6-tagged-thrombin cleavage site-fused FXN (79 to 207 residues) (unknown origin) assessed as increase in Fe-S cluster biosynthesis at 30 to 500 uM by UV-visible spectroscopy relative to control; settings: dose 30-500 µM
T1 sequence (whole entry): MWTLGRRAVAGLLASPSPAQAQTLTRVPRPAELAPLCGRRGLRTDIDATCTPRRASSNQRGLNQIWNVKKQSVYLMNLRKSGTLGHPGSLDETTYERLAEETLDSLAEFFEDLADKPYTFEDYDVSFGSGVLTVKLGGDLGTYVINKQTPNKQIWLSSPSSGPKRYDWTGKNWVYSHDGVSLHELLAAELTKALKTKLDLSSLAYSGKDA
In short: (§1)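 Mouse ISC machinery reconstituted in vitro from purified proteins under anaerobic conditions. Buffer was 50 mM Tris, 150 mM NaCl, pH 8, with 50 µM apo-ISCU loaded with one equivalent Fe2+, 5 µM NFS1-ISD11-ACP, 5 µM FDX2, 2 µM FDXR and 100 µM NADPH. Compounds in DMSO were tested at 30, 50, 100, 200 and 500; DMSO was equalized. 5 µM FXN served as positive control. Run in triplicate.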

[11] = test system: GM04078; assay: Cytoprotective activity against BSO-induced toxicity in human GM04078 cells assessed as increase in cell viability preincubated for 24 hrs followed by BSO-stimulation and […] by resazurin fluorescence based assay; format: functional
[12] = test system: SH-SY5Y; assay: Cytoprotective activity against glutamate-induced human ATRA-differentiated SH-SY5Y cells from ECACC assessed as reduction in oxidative stress at 10 uM after 24 hrs by dihydroethidium staining based assay; format: functional, cell-based
[13] = test system: GM04078; assay: Cytoprotective activity against BSO-induced toxicity in human GM04078 cells assessed as restoring FXN protein expression at 10 to 50 uM after 48 hrs by immunodetection assay; format: functional, cell-based; settings: dose 10-50 µM
In short: (§2)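 GM04078 cells (about 1.4 million per 10 cm dish, DMEM with 10% FBS) were treated 24 h after seeding at 10 and 50 µM and harvested after 48 h. Lysates in Laemmli buffer were normalized by Bradford, 25–40 µg run on 12.5% SDS-PAGE and transferred to PVDF. Blots were probed with anti-frataxin mouse antibody (18A5DB1), actin as loading control, HRP secondary and ECL.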

[14] = target: T1, Frataxin, mitochondrial (Homo sapiens); assay: Inhibition of His6-tagged-thrombin cleavage site-fused FXN (79 to 207 residues) (unknown origin) assessed as increase in Fe-S cluster biosynthesis at 30 to 500 uM by UV-visible spectroscopy relative to control; settings: dose 30-500 µM; in short: as §1
[15] = test system: GM04078; assay: Cytoprotective activity against BSO-induced toxicity in human GM04078 cells assessed as restoring GSH level […] by confocal microscopic method; format: functional, cell-based; settings: time 32.0 hrs
[16] = test system: GM04078; assay: Cytoprotective activity against BSO-induced toxicity in human GM04078 cells assessed as increase in cell viability at 10 to 50 uM preincubated for 24 hrs followed by BSO-stimulation and […] by resazurin fluorescence based assay; format: functional; settings: dose 10-50 µM
[17] = test system: GM04078; assay: Cytoprotective activity against BSO-induced toxicity in human GM04078 cells assessed as restoring FXN protein expression at 10 to 50 uM after 48 hrs by Western blot analysis; format: functional, cell-based; settings: dose 10-50 µM; in short: as §2

| Compound | remaining at 2 h, 2 µM [1] | fraction unbound at 4 h, 10 µM [2] | Papp [3] | Activity [4] | Papp [5] | remaining at 1 h, 2 µM [6] | further results |
| --- | --- | --- | --- | --- | --- | --- | --- |
| c1coc(CNc2ncnc3cc[nH]c23)c1 | 83% | 0.871 | 7.6 ×10⁻⁶ cm/s | Active | 16.3 ×10⁻⁶ cm/s | 78% |  |
| Cc1ccc(CNc2ncnc3[nH]ncc23)o1 |  |  |  | inactive |  |  |  |
| Clc1nc(NCc2ccco2)c2[nH]cnc2n1 | 83% | 0.871 | 7.6 ×10⁻⁶ cm/s |  | 16.3 ×10⁻⁶ cm/s | 78% |  |
| Cc1oc2ncnc(NCc3ccco3)c2c1C | 83% | 0.871 | 7.6 ×10⁻⁶ cm/s | Active | 16.3 ×10⁻⁶ cm/s | 78% | Activity [7]: 10%; Activity [8]: Dose-dependent effect; metabolised at 1 h, 2 µM [9]: > 50% |
| Clc1nc(NCc2ccco2)c2[nH]ccc2n1 | 83% | 0.871 | 7.6 ×10⁻⁶ cm/s | Active | 16.3 ×10⁻⁶ cm/s | 78% | Activity [7]: 10%; Activity [8]: Dose-dependent effect |
| c1coc(CNc2ncnc3ccsc23)c1 | 83% | 0.871 | 7.6 ×10⁻⁶ cm/s | Active | 16.3 ×10⁻⁶ cm/s | 78% | metabolised at 1 h, 2 µM [9]: > 50% |
| c1coc(CNc2ncnc3[nH]cnc23)c1 [KINETIN] | 83% | 0.871 | 7.6 ×10⁻⁶ cm/s |  | 16.3 ×10⁻⁶ cm/s | 78% |  |
| c1coc(CNc2nccc3[nH]cnc23)c1 | 83% | 0.871 | 7.6 ×10⁻⁶ cm/s |  | 16.3 ×10⁻⁶ cm/s | 78% | Activity [10]: 0.5%; Activity [11]: Dose-dependent effect |
| c1coc(CNc2ncnc3sccc23)c1 | 83% | 0.871 | 7.6 ×10⁻⁶ cm/s | Active | 16.3 ×10⁻⁶ cm/s | 78% |  |
| Clc1nc(NCc2ccco2)c2cc[nH]c2n1 | 83% | 0.871 | 7.6 ×10⁻⁶ cm/s | Active | 16.3 ×10⁻⁶ cm/s | 78% |  |
| c1coc(CNc2ncnc3[nH]ccc23)c1 | 83% | 0.871 | 7.6 ×10⁻⁶ cm/s | Active | 16.3 ×10⁻⁶ cm/s | 78% |  |
| c1coc(CNc2ccnc3[nH]cnc23)c1 | 83% | 0.871 | 7.6 ×10⁻⁶ cm/s |  | 16.3 ×10⁻⁶ cm/s | 78% |  |
| Clc1cc2[nH]cnc2c(NCc2ccco2)n1 | 83% | 0.871 | 7.6 ×10⁻⁶ cm/s |  | 16.3 ×10⁻⁶ cm/s | 78% | Activity [7]: 10%; Activity [12]: Active; Activity [13]: inactive; inhibition [14]: Active; Activity [11]: Dose-dependent effect; Activity [15]: inactive; Activity [16]: Active; Activity [17]: inactive; Activity [8]: Dose-dependent effect |
| Cl.c1coc(CNc2ncnc3ccccc23)c1 | 83% | 0.871 | 7.6 ×10⁻⁶ cm/s | Active | 16.3 ×10⁻⁶ cm/s | 78% |  |
| CN(Cc1ccco1)c1ncnc2c1cnn2C |  |  |  | inactive |  |  |  |
| Cc1ccc(CN(C)c2ncnc3c2cnn3C)o1 |  |  |  | inactive |  |  |  |
| c1coc(CNc2ccnc3ccnn23)c1 | 83% | 0.871 | 7.6 ×10⁻⁶ cm/s |  | 16.3 ×10⁻⁶ cm/s | 78% |  |
| Clc1cc(NCc2ccco2)c2nc[nH]c2n1 | 83% | 0.871 | 7.6 ×10⁻⁶ cm/s |  | 16.3 ×10⁻⁶ cm/s | 78% |  |
| Cc1ccc(C(C)Nc2ncnc3c2cnn3C)o1 (configuration not stated) |  |  |  | inactive |  |  |  |
| c1coc(CNc2ncnc3occc23)c1 | 83% | 0.871 | 7.6 ×10⁻⁶ cm/s | Active | 16.3 ×10⁻⁶ cm/s | 78% |  |
| c1coc(CNc2ncnc3[nH]nnc23)c1 | 83% | 0.871 | 7.6 ×10⁻⁶ cm/s | inactive | 16.3 ×10⁻⁶ cm/s | 78% |  |
| c1coc(CNc2ncnc3cn[nH]c23)c1 | 83% | 0.871 | 7.6 ×10⁻⁶ cm/s | inactive | 16.3 ×10⁻⁶ cm/s | 78% |  |
